Among the data in ChEMBL document CHEMBL2016502, “Synthesis and fungicidal activity of tubulin polymerisation promoters. Part 2: pyridazines” (2012) are EC80 and Activity values, retold here.

≈ marks a conversion by molar mass, not a printed value. Calls of active or inactive are those of the source. The calls are words filed in the database; no cut-off is given here. Where only a bound is given, the exact number is not on record here.

Assay [1] relates to Botrytis cinerea. Description: Antifungal activity against Botrytis cinerea infected tomato plant assessed as leaf area with disease after 2 days relative to control. It is filed as functional. To be noted: 48 h. A digest of the protocol:
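Tomato plants (cv. Roter Gnom, four weeks old) received a spray-chamber application of formulated compound in water. A spore suspension was sprayed on 2 days after treatment. Plants were incubated in a greenhouse at 20 °C and 95% rh. Diseased leaf area (%) was assessed 5–6 days after application, when untreated checks were adequately diseased.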

In assay [2] the test system is Zymoseptoria tritici. Description: Antifungal activity against Mycosphaerella graminicola infected in wheat plant assessed as decrease in wheat leaf blotch relative to control. It is filed as functional. In outline: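 Wheat plants (cv. Riband, two weeks old) were treated in a spray chamber with formulated compound diluted in water and spray-inoculated with spores 1 day later. They were incubated for 1 day at 22/21 °C (day/night) and 95% rh, then kept in a greenhouse at 22/21 °C and 70% rh. Efficacy was scored 16–19 days after application, against diseased untreated checks.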

The test system of assay [3] is Alternaria solani. Description: Antifungal activity against Alternaria solani infected in tomato plant assessed as leaf area with disease after 2 days relative to control. It is filed as functional. To be noted: 48 h. In outline: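 Four-week-old tomato plants (cv. Roter Gnom) were sprayed in a chamber with formulated compound diluted in water. Plants were spray-inoculated with a spore suspension 2 days later and held in a greenhouse at 22/18 °C (day/night) and 95% rh.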

In assay [4] the target is Tubulin (Sus scrofa) (UniProt P02554+P02550). As to the kind of experiment: Induction of porcine tubulin polymerization at 0.24 to 20 ppm by spectrophotometric analysis. Format: protein assay. A digest of the protocol: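 Compound was added at reaction start at 20, 2.2 and 0.24 ppm from a 0.2 mM DMSO solution. The reaction was started at 37 °C and followed by absorbance at 340 nm. Paclitaxel served as positive control and DMSO as negative control.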
Tubulin (Sus scrofa), sequence (P02550 whole entry, looked up): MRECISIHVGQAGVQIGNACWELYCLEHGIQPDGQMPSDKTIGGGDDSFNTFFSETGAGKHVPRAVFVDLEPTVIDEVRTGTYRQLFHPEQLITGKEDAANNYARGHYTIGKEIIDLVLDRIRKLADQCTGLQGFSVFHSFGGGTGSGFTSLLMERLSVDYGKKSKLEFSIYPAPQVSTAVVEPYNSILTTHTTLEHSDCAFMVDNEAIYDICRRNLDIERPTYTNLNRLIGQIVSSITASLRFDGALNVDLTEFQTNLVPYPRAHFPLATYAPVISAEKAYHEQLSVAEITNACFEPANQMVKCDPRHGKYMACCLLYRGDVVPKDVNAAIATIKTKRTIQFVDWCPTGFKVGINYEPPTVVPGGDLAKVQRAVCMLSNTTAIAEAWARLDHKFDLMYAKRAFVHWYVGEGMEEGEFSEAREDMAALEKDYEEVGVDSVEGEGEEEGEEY
Tubulin (Sus scrofa), sequence (P02554 whole entry, looked up): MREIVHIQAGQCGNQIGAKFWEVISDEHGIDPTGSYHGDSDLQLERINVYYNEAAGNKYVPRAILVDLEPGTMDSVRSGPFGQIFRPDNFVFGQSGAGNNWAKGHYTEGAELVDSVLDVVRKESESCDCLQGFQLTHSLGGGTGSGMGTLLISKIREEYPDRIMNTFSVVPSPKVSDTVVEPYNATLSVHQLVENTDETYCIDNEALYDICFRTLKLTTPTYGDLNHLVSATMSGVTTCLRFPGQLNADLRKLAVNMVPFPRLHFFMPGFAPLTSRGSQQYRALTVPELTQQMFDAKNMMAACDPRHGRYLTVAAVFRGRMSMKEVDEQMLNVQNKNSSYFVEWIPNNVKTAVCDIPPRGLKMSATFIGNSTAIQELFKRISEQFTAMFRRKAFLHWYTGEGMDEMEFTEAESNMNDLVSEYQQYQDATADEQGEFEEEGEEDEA

By EC80 is commonly meant the concentration at which the effect reaches the 80% level. On to `Fc1cc(F)c(-c2c(Cl)nnc(Cl)c2-c2ccc(Cl)cc2)c(F)c1`, for which the EC80 in assay [1] worked out at 127 µg/mL (≈ 326 µM); in assay [2], 96 µg/mL (≈ 246 µM); in assay [3], 134 µg/mL (≈ 344 µM).
For the compound `CSc1nnc(Cl)c(-c2c(F)cc(F)cc2F)c1-c1ccc(Cl)cc1`, the EC80 in assay [1] is 124 µg/mL (≈ 309 µM); in assay [2], 90 µg/mL (≈ 224 µM); in assay [3], 42 µg/mL (≈ 105 µM).
As for `Cc1nnc(Cl)c(-c2c(F)cc(F)cc2F)c1-c1ccc(Cl)s1`, the EC80 came out at 25 µg/mL (≈ 66.6 µM) in assay [1], 41 µg/mL (≈ 109 µM) in assay [2] and 49 µg/mL (≈ 131 µM) in assay [3]. Also, the outcome in assay [4] was Active.
As to `COc1cc(F)c(-c2c(Cl)nnc(C)c2-c2ccc(Cl)nc2)cc1F`, the EC80 was found to be 23 µg/mL (≈ 60.2 µM) in assay [1], 46 µg/mL (≈ 120 µM) in assay [2] and 19 µg/mL (≈ 49.7 µM) in assay [3].
The corresponding values for `Cc1nnc(Cl)c(-c2c(F)cc(F)cc2F)c1Cc1ccccc1` are 77 µg/mL (≈ 221 µM), 50 µg/mL (≈ 143 µM) and 56 µg/mL (≈ 161 µM).
With `COc1cc(F)cc(F)c1-c1c(Cl)nnc(C)c1-c1ccc(Cl)nc1`, the EC80 in assay [1] was greater than 200 µg/mL; in assay [2], 95 µg/mL (≈ 249 µM); in assay [3] it was 17 µg/mL (≈ 44.5 µM).
Take `CC(=O)O[C@H]1C(=O)[C@@]2(C)[C@H]([C@H](OC(=O)c3ccccc3)[C@]3(O)C[C@H](OC(=O)[C@H](O)[C@@H](NC(=O)c4ccccc4)c4ccccc4)C(C)=C1C3(C)C)[C@]1(OC(C)=O)CO[C@@H]1C[C@@H]2O`: the result in assay [4] was Active.
`COc1nnc(C)c(-c2ccc(Cl)cc2)c1-c1c(F)cc(F)cc1F`: the EC80 is 97 µg/mL (≈ 266 µM) in assay [1], 53 µg/mL (≈ 145 µM) in assay [2] and 57 µg/mL (≈ 156 µM) in assay [3].
On to `Cc1nnc(C)c(-c2c(F)cc(F)cc2F)c1-c1ccc(Cl)cc1`, for which the EC80 in assay [1] worked out at 4 µg/mL (≈ 11.5 µM); in assay [2] it was 14 µg/mL (≈ 40.1 µM); in assay [3], 18 µg/mL (≈ 51.6 µM).
`COc1nnc(Cl)c(-c2c(F)cc(F)cc2F)c1-c1ccc(Cl)cc1`: the EC80 in assay [1] turned out to be 58 µg/mL (≈ 151 µM); in assay [2], 14 µg/mL (≈ 36.3 µM); in assay [3] it was 92 µg/mL (≈ 239 µM).
The corresponding values for `Cc1nnc(Cl)c(-c2ncc(Cl)cc2Cl)c1-c1ccc(Cl)nc1` are 15 µg/mL (≈ 38.9 µM), 9 µg/mL (≈ 23.3 µM) and 33 µg/mL (≈ 85.5 µM).
On to `Cc1nnc(Cl)c(-c2c(F)cc(F)cc2F)c1-c1ccc(Cl)cc1`, for which the EC80 in assay [1] is 6 µg/mL (≈ 16.3 µM); in assay [2] it was 2 µg/mL (≈ 5.42 µM); in assay [3], 2 µg/mL (≈ 5.42 µM).
As to `Cc1nnc(F)c(-c2c(F)cc(F)cc2F)c1-c1ccc(Cl)cc1`, the EC80 came out at 8 µg/mL (≈ 22.7 µM) in assay [1], 191 µg/mL (≈ 542 µM) in assay [2] and 17 µg/mL (≈ 48.2 µM) in assay [3].
For `C#Cc1ccc(-c2c(C)nnc(Cl)c2-c2c(F)cc(F)cc2F)cc1`, the EC80 in assay [1] amounted to 3 µg/mL (≈ 8.36 µM); in assay [2] it was 1 µg/mL (≈ 2.79 µM); in assay [3], 1 µg/mL (≈ 2.79 µM).
For the compound `Cc1nnc(Cl)c(-c2c(F)cc(F)cc2F)c1-c1ccc(Cl)nc1`, the EC80 was 1 µg/mL (≈ 2.7 µM) in assay [1], 1 µg/mL (≈ 2.7 µM) in assay [2] and 2 µg/mL (≈ 5.4 µM) in assay [3].
As for `COc1cc(F)c(-c2c(Cl)nnc(C)c2-c2ccc(Cl)nc2)c(F)c1`, the EC80 in assay [1] came to 1 µg/mL (≈ 2.62 µM); in assay [2], 3 µg/mL (≈ 7.85 µM); in assay [3], 1 µg/mL (≈ 2.62 µM).
For the compound `CN(C)c1nnc(Cl)c(-c2c(F)cc(F)cc2F)c1-c1ccc(Cl)cc1`, the EC80 came out at 40 µg/mL (≈ 100 µM) in assay [1], 6 µg/mL (≈ 15.1 µM) in assay [2] and 16 µg/mL (≈ 40.2 µM) in assay [3].
Consider `Cc1nnc(Cl)c(-c2c(F)cccc2F)c1-c1ccc(Cl)nc1`, for which the EC80 in assay [1] worked out at 78 µg/mL (≈ 221 µM); in assay [2] it was 60 µg/mL (≈ 170 µM); in assay [3], 54 µg/mL (≈ 153 µM).
The matching figures for `Cc1nnc(Cl)c(-c2c(F)cc(F)cc2F)c1-c1ccc2ccccc2n1`: 1 µg/mL (≈ 2.59 µM), 5 µg/mL (≈ 13 µM) and 4 µg/mL (≈ 10.4 µM).
The matching figures for `Cc1nnc(O)c(-c2c(F)cc(F)cc2F)c1-c1ccc(Cl)cc1`: greater than 200 µg/mL, greater than 200 µg/mL and greater than 200 µg/mL.
